# Laboratory results as given in ChEMBL document CHEMBL1155046, “Chemical constituents of Aristolochia constricta: antispasmodic effects of its constituents in guinea-pig ileum and isolation of a diterpeno-lignan hybrid” (2008).
# Assays:
# Ileum [1] = test: Antispasmodic activity in guinea pig ileum assessed as inhibition of electrically-induced smooth muscle contraction; type: functional, Cavia porcellus
# Summary of the method: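 Male albino guinea-pig ileum (300-450 g) held under 1 g tension in Krebs-Henseleit at 38.5 °C, gassed 95% O2/5% CO2. Transmural stimulation through platinum ring electrodes: supramaximal 38.6 V, 0.2 Hz, 0.3 ms square pulses. Once twitch was stable, compounds added cumulatively at 10, 30, 100 µM. Isotonic recording, contraction as % of control. IC50 calculated. Mean ± SEM from 4-5 animals. DMSO vehicle <1% final.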
# Ileum [2] = test: Antispasmodic activity in guinea pig ileum assessed as inhibition of acetylcholine-induced smooth muscle contraction; type: functional, Cavia porcellus
# Summary of the method: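 Ileum from male albino guinea pigs (300-450 g) in Krebs-Henseleit solution, 1 g tension, 10 mL bath, 38.5 °C, 95% O2/5% CO2. After 0.5 h equilibration, checked with 3 µM ACh three times. Samples (10, 30, 100 µM) added noncumulatively 20 min before 3 µM ACh. Contraction recorded isotonically, expressed as % of untreated ACh height. IC50 calculated. Mean ± SEM, 4-5 animals. DMSO <1% final.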
SMILES,IC50 (Ileum [1]),IC50 (Ileum [2])
O[C@H]1OC[C@H](Cc2ccc3c(c2)OCO3)[C@H]1Cc1ccc2c(c1)OCO2,51.6 µM,23.6 µM
CC1(C)CCC[C@]2(C)[C@@H]1CC[C@]13C=C(COC4OC[C@H](Cc5ccc6c(c5)OCO6)[C@H]4Cc4ccc5c(c4)OCO5)[C@@H](CC[C@H]12)C3 (some centres undefined),> 100 µM,> 100 µM
C=C1C[C@@]23CC[C@H]4[C@@](C)(CCC[C@]4(C)C(=O)O)[C@@H]2CCC1C3,28.2 µM,25.4 µM
CC1(C)CCC[C@]2(C)[C@@H]1CC[C@]13C=C(CO)[C@@H](CC[C@H]12)C3,34.1 µM,> 100 µM
COc1cc(C[C@H]2CO[C@@H](O)[C@@H]2Cc2ccc3c(c2)OCO3)ccc1O,52.8 µM,39.5 µM
CC1(C)CCC[C@]2(C)[C@@H]1CC[C@@]13C[C@H](CC[C@H]12)[C@@](O)(CO)C3,> 100 µM,> 100 µM
COc1cc(C[C@H]2C(=O)OC[C@@H]2Cc2ccc3c(c2)OCO3)ccc1O,58.3 µM,26.8 µM
"COc1cc2c(cc1C)C(=O)CCC2C (single isomer, unassigned; (+))",> 100 µM,89.8 µM
COc1cccc2c1cc([N+](=O)[O-])c1c(C(=O)O)cc3c(c12)OCO3 [ARISTOLOCHIC ACID],64 µM,> 100 µM
OC[C@H](Cc1ccc2c(c1)OCO2)[C@H](CO)Cc1ccc2c(c1)OCO2 [DIHYDROCUBEBIN],> 100 µM,40.4 µM
O=C1OC[C@H](Cc2ccc3c(c2)OCO3)[C@H]1Cc1ccc2c(c1)OCO2 [HINOKININ],69.8 µM,27.3 µM
COc1ccc(CCN(C)CCCC(C#N)(c2ccc(OC)c(OC)c2)C(C)C)cc1OC (centres undefined) [VERAPAMIL],0.25 µM,0.28 µM
